For test [1], the target named is T1, Fatty acid-binding protein, liver (Rattus norvegicus) (UniProt P02692).
T1 sequence (whole entry): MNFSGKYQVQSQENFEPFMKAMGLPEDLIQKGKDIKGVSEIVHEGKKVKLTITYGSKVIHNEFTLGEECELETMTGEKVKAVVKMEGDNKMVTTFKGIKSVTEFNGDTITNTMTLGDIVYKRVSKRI
The test can be described thus: Binding affinity to rat recombinant L-FABP low affinity site expressed in Escherichia coli BL21(DE3) assessed as occupancy at a drug-protein molar ratio of 3:1 by NMR chemical shift perturbation method.

Test [2] deals with T1, Fatty acid-binding protein, liver (Rattus norvegicus). The test can be described thus: Binding affinity to rat recombinant L-FABP high affinity site expressed in Escherichia coli BL21(DE3) assessed as occupancy at a drug-protein molar ratio of 3:1 by NMR chemical shift perturbation method.
The target of test [3] is T2, Fatty acid-binding protein, liver (Rattus norvegicus, UniProt P02692).
T2 sequence (P02692 whole entry): T1 sequence (whole entry)
Kind of test: Binding affinity to rat recombinant L-FABP high affinity site expressed in Escherichia coli BL21(DE3) at 30 deg C by fluorimetric assay. The method, boiled down: (§1)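 Steady-state ANS displacement: the fluorescent cavity probe 1-anilino-8-naphthalene sulfonic acid is bound to recombinant rat L-FABP (15N/13C-labelled, purified from E. coli). Fibrates in DMSO are titrated directly into the protein. The fall in ANS fluorescence is plotted against free ligand. A two-site competition nonlinear fit gives EC50, converted to Ki for each site.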

In test [4] the target is T2, Fatty acid-binding protein, liver. Kind of test: Binding affinity to rat recombinant L-FABP high affinity site expressed in Escherichia coli BL21(DE3) at 20 deg C by fluorimetric assay. The method, boiled down: as §1
The target is the same in test [5]. The test can be described thus: Binding affinity to rat recombinant L-FABP high affinity site expressed in Escherichia coli BL21(DE3) at 15 deg C by fluorimetric assay. In outline:
as §1

Test [6] shares this target. Kind of test: Binding affinity to rat recombinant L-FABP high affinity site expressed in Escherichia coli BL21(DE3) at 10 deg C by fluorimetric assay. In outline:
as §1

For test [7] the target is unchanged. The test can be described thus: Binding affinity to rat recombinant L-FABP high affinity site expressed in Escherichia coli BL21(DE3) at 42 deg C by fluorimetric assay. In outline: as §1
The target is the same in test [8]. Kind of test: Binding affinity to rat recombinant L-FABP high affinity site expressed in Escherichia coli BL21(DE3) at 25 deg C by fluorimetric assay. The method, boiled down:
as §1

Test [9] shares this target. The test can be described thus: Binding affinity to rat recombinant L-FABP high affinity site expressed in Escherichia coli BL21(DE3) at 5 deg C by fluorimetric assay. In outline:
as §1

Test [10] shares this target. Kind of test: Binding affinity to rat recombinant L-FABP high affinity site expressed in Escherichia coli BL21(DE3) at 37 deg C by fluorimetric assay. The method, boiled down: as §1
Test [11] has the same target. Kind of test: Binding affinity to rat recombinant L-FABP low affinity site expressed in Escherichia coli BL21(DE3) at 20 deg C by fluorimetric assay. In outline: as §1
The target is the same in test [12]. The test can be described thus: Binding affinity to rat recombinant L-FABP low affinity site expressed in Escherichia coli BL21(DE3) at 15 deg C by fluorimetric assay. The method, boiled down:
as §1

Test [13] shares this target. The test can be described thus: Binding affinity to rat recombinant L-FABP low affinity site expressed in Escherichia coli BL21(DE3) at 25 deg C by fluorimetric assay. The method, boiled down:
as §1

Test [14] has the same target. Kind of test: Binding affinity to rat recombinant L-FABP low affinity site expressed in Escherichia coli BL21(DE3) at 10 deg C by fluorimetric assay. The method, boiled down:
as §1

Test [15] shares this target. The test can be described thus: Binding affinity to rat recombinant L-FABP low affinity site expressed in Escherichia coli BL21(DE3) at 42 deg C by fluorimetric assay. The method, boiled down: as §1
The target is the same in test [16]. Kind of test: Binding affinity to rat recombinant L-FABP low affinity site expressed in Escherichia coli BL21(DE3) at 30 deg C by fluorimetric assay. The method, boiled down: as §1
Test [17] shares this target. The test can be described thus: Binding affinity to rat recombinant L-FABP low affinity site expressed in Escherichia coli BL21(DE3) at 5 deg C by fluorimetric assay. In outline: as §1
Test [18] has the same target. Kind of test: Binding affinity to rat recombinant L-FABP low affinity site expressed in Escherichia coli BL21(DE3) at 37 deg C by fluorimetric assay. The method, boiled down: as §1

Structures are written as SMILES. Active and inactive are the calls of the source. The calls are words filed in the database; no cut-off is given here.

Broadly, the Kd is the constant that tells how readily two partners part at equilibrium.

Consider `CC(C)(Oc1ccc(C2CC2(Cl)Cl)cc1)C(=O)O` (stereo not given), for which the Activity in test [1] was 85%; in [2], 100%.

Regarding `CC(C)(Oc1ccc(CCNC(=O)c2ccc(Cl)cc2)cc1)C(=O)O`, the Activity in test [1] came to 93%. Moreover, the result in test [2] was inactive.

For the compound `Cc1ccc(C)c(OCCCC(C)(C)C(=O)O)c1`, the Activity is 79% in test [1] and 100% in [2].

Turning to `CCOC(=O)C(C)(C)Oc1ccc(Cl)cc1` [CLOFIBRATE], the Kd was 9.6 µM in test [3]; 7.8 µM in test [4]; 7.3 µM in test [5]; 6.7 µM in [6]; 12 µM in test [7]; 8.9 µM in [8]. Further, the figures for the Kd in [9] and in test [10] were 6 µM and 11 µM, respectively. The outcome in test [1] was inactive. For the same compound, the Activity in test [2] was determined as 99%.

As for `CC(C)OC(=O)C(C)(C)Oc1ccc(C(=O)c2ccc(Cl)cc2)cc1` [FENOFIBRATE], the equilibrium dissociation constant (Kd) in test [3] was 0.041 µM; in test [4] it was 0.027 µM; in test [11] it was 0.2 µM; in [5], 0.024 µM; in test [12], 0.16 µM; in test [13] it was 0.25 µM. Further, the Kd was found to be 0.023 µM in test [6]; 0.15 µM in [14]; 0.032 µM in [8]; 0.36 µM in [15]; 0.27 µM in [16]; 0.13 µM in [17]. The figures for the Kd in test [18], in test [9] and in test [10] were 0.32 µM, 0.018 µM and 0.062 µM, respectively. The Activity in test [1] and in test [2] was 100% each time.

For the compound `CC(C)(Oc1ccc(C(=O)c2ccc(Cl)cc2)cc1)C(=O)O` [FENOFIBRIC ACID], the Kd turned out to be 0.36 µM in test [3]; 0.22 µM in test [4]; 23 µM in test [11]; 0.16 µM in test [5]; 20 µM in test [12]; 24 µM in [13]. In addition, the Kd worked out at 0.1 µM in test [6]; 19 µM in [14]; 0.34 µM in test [8]; 29 µM in [15]; 27 µM in test [16]; 18 µM in test [17]. Besides, the figures for the Kd in test [18], in test [9] and in [10] were 28 µM, 0.094 µM and 0.42 µM, respectively. Moreover, the Activity came to 96% in test [1] and 100% in [2].

Source of the values: ChEMBL document CHEMBL1152434, “Probing the fibrate binding specificity of rat liver fatty acid binding protein” (J Med Chem, 2009).
